Measured values taken from publication PMC3662534 (Molecular cancer therapeutics, 2009).
“Also recorded” adds a separate entry of the source. Positions of bridges follow the written chain, without caps; N, C: chain ends. Non-standard residues stand in square brackets, D forms with d. Residues, ends and D or L forms follow the SMILES beside them. *: point of attachment. DTPA = O=C(O)CN(CCN(CC(=O)O)CC(=O)O)CCN(CC(=O)O)CC(=O)*; dPen = CC(C)(S)[C@@H](N)C(=O)O

How the values were obtained:
Hek293/MC4R/CCK2R cells = assay: Cell fluorescence imaging of Cy5 labeled ligand binding and internalization; assay type: cell-based, human
Procedure, shortened: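 Live stable Hek293/MC4R/CCK2R cells on coverslips were held in a 37°C stage chamber. Cells were incubated with 0.8 nM Cy5-tagged heterobivalent ligand (15 sec, or 3 min in the legend) and rinsed with ligand-free medium. Images were taken immediately and 7 min later by CCD camera, with Cy5 excitation at 640 nm (20 nm bandpass) and emission at 690 nm (30 nm filter).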

[1] = test system: Hek293 cells expressing MC4R and/or CCK2R; assay: Cytotoxicity, celltiter-Glo luminescent cell viability assay; assay type: cell-based, human; conditions: 1 μM, dual receptor expressing (target) cells, 24 and 48 h
[2] = target: human delta-opioid receptor (δOR) (Homo sapiens, UniProt P41143); conditions: saturation binding to δOR in CHO/MC4R/δOR cells
human delta-opioid receptor (δOR), sequence (P41143 whole entry): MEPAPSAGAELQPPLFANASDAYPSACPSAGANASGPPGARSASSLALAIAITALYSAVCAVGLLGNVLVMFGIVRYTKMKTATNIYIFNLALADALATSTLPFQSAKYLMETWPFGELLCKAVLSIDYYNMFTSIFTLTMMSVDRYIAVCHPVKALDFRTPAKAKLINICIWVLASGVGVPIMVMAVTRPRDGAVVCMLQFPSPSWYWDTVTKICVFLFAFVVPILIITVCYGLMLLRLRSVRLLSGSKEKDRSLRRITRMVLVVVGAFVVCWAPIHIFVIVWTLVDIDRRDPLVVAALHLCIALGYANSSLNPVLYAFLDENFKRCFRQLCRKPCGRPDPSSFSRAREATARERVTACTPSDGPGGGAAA

Ac-MSH7-PEGO-[Pro-Gly]3-Lys(Cy5)-PEGO-CCK6-NH2
internalization of receptor/ligand complex (Hek293/MC4R/CCK2R cells; by 10 minutes, no significant loss of ligand on adding CCK ligand 50 μM): substantially internalized | binding to the cell surface (Cy5 fluorescence) (Hek293/MC4R/CCK2R cells; immediately following incubation, 15 sec with 0.8 nM): significant binding to the cell surface

cholecystokinin-8 [CCK]
cell viability [1]: reduced viability; also recorded: toxicity

CC1(C)SSC[C@@H](C(=O)N[C@@H](Cc2ccccc2)C(=O)N[C@@H](CCCCNC(=O)CN(CCN(CCN(CC(=O)O)CC(=O)O)CC(=O)O)CC(=O)O)C(N)=O)NC(=O)[C@H](Cc2ccccc2)NC(=O)CNC(=O)[C@@H]1NC(=O)[C@@H](N)Cc1ccc(O)cc1 [Eu-DPLCE, H-Tyr-c[DPen-Gly-Phe-Cys]-Phe-Lys(Eu-(DTPA))-NH2] (H-Y[dPen]GFCFK(DTPA)-NH2; disulfide 2-5)
Bmax [2]: 24,000 ± 2,000 AFU
